Exocytosis inh – LAMP-1 surface exposure blockers, TALL-104 cells – cell-based, flow cytometry, MLPCN library, primary screen. TALL-104 LAMP-1 surface exposure; cells stimulated with thapsigargin and PMA. inhibition, % at 10 µM. 360,000 tested, 0.66% active. AID 651702, 2012;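 active = inhibition above about 55%, limit read from the data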
Cardio protect – cardioprotection against H2O2-induced cell death, primary screen, uHTS, H9c2 cells, ATPLite luminescence; H9c2 cardiomyocytes, H2O2 injury protection, 2 h; 360,000 tested, 0.63% active; protection from H2O2 cell death, % at 20 µM;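 active = compounds giving at least 50% protection of heart cells from peroxide-induced death in the single-dose screen, raw or plate-pattern-corrected value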;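 also: 0% = DMSO wells with peroxide and 100% = DMSO wells without peroxide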
Myeloid diff 2 – induction of myeloid progenitor differentiation, primary screen, cell-based, flow cytometry, MLPCN library. ER-HoxA9 myeloid progenitors, lysozyme-GFP differentiation. calls only at 10 µM. 360,000 tested, 1% active;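 active = normalized GFP-positive differentiation at or above the plate's own cutoff, the solvent-only control mean plus 3 SD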;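 also: cells exposed to compound for four days before flow analysis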
SENP1 inh – human SENP1 catalytic domain inhibitors, primary screen, biochemical, FRET, uHTS. Sentrin-specific protease 1 (Homo sapiens), Q9P0U3. recombinant SENP1 catalytic domain, CyPet-SUMO1-YPet FRET cleavage. inhibition, % at 10 µM. 360,000 tested, 0.21% active. AID 624204, 2012;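 active = inhibition at least 30% at 10 µM, raw YFP signal under a set limit, fluorescence ratio 0.5 to 1.5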;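 also: 0% = enzyme with DMSO and 100% = no enzyme wells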
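material = recombinant human SENP1 catalytic domain, His6-tagged | quantity = 20 pM enzyme | reagent = 25 nM SUMO1 FRET substrate | compound dosing = 10 µM single point, 0.5% DMSO | timing = 50 min enzyme reaction, room temperature, light-protected | detection = FRET, CFP and YFP emission | control set = no-enzyme low, enzyme-DMSO high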
DSG3 Ab inh – inhibitors of pemphigus antibody binding to DSG3, primary screen, biochemical, bead-based, flow cytometry, scFv-GFP | DSG3-coupled beads, scFv-anti-DSG3-GFP binding; hits give low values | binding (percent of control), % at 10 µM | 310,000 tested, 0.48% active;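 active = binding more than 3 SD below its plate's average and above zero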;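 also: hits lower antibody fragment binding to DSG3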
Target sequence (P32926 whole entry, looked up, the tested form may be a part): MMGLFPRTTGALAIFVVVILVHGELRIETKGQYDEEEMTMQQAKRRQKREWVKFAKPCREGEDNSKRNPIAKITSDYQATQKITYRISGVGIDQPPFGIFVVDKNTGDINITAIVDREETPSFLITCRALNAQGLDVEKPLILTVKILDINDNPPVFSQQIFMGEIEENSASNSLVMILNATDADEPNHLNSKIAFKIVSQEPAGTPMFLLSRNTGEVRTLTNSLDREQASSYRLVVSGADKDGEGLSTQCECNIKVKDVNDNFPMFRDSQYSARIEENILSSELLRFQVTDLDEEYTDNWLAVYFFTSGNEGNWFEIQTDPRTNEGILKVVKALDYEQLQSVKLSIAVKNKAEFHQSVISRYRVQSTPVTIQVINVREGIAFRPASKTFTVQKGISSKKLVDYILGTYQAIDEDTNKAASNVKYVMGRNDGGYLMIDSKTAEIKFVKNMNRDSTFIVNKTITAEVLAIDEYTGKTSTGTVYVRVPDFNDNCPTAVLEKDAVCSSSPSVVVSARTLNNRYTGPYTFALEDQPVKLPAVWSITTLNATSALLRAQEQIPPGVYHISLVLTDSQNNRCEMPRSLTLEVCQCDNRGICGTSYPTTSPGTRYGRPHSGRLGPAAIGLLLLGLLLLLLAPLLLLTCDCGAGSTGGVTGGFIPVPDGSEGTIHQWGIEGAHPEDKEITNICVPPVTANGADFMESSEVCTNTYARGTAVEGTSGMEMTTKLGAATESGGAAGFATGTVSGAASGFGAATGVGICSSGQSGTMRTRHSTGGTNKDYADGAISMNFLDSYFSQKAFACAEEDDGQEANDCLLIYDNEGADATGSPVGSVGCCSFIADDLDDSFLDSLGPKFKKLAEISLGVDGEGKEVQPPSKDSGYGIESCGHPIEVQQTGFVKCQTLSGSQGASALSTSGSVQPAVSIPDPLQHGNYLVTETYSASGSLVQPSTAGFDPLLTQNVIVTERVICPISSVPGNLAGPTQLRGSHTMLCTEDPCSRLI
HNF4A DNA FP – change in binding of human HNF4A to DNA, primary screen, biochemical, fluorescence polarization, FITC-DNA | 1 h | activity change, % at 10 µM | 360,000 tested, 0.3% active; in the data active = activity change above about 30%, passing the limit was not always enough
Myeloid diff – inducers of myeloid progenitor differentiation, confirmation, cell-based, GFP/Mac1 flow cytometry, cherry pick 01. ER-HoxA9 myeloid progenitors, GFP/Mac1 double-positive flow. 2,300 tested, 2% active. AID 651706, 2012. shares compounds with Myeloid diff 2. calls only;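 active = share of green or green-and-red cells above 9 and 9% in run 1 or 4 and 3% in run 2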
GFP autofluor – counter-screen for myeloid differentiation promoters: compound fluorescence; AID 651707; fluorescence response, % (test concentration not listed); shares compounds with Myeloid diff 2; 2,300 tested, 7.4% active; ER-HoxA9 myeloid progenitors, no estrogen, GFP autofluorescence flow cytometry; vehicle wells 0%, positive control 100%;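 active = over 5% cells positive for green fluorescent reporter, or over 2% positive for both it and APC stain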;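 also: range taken on the double positive population between DMSO and positive control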
* = called active by the depositor. The list is not random: actives were taken first. Their share in the collection is about 3%.

What do the screens show for `COCCNC(=O)C1CCCN(C(=O)c2sccc2C)CC1` (centres undefined)?
Exocytosis inh: 0; Cardio protect: 2; Myeloid diff 2: inactive; SENP1 inh: -2; HNF4A DNA FP: 2

What do the screens show for `COc1ccc(NC(=O)CSc2nnc(C)s2)cc1S(=O)(=O)N1CCOCC1`?
Exocytosis inh: 2; Cardio protect: 0; Myeloid diff 2: inactive; SENP1 inh: 2; DSG3 Ab inh: 106; HNF4A DNA FP: 4

Results for CCOC(=O)c1cc(C)n(-c2c(C)n(C)n(-c3ccccc3)c2=O)c1C ?
Exocytosis inh: -3; Cardio protect: 7; Myeloid diff 2: inactive; SENP1 inh: 1; DSG3 Ab inh: 90; HNF4A DNA FP: 1

Results for COc1ccc(/C=C/c2cccc[n+]2C)c(O)c1 ?
Exocytosis inh: -3; Cardio protect: 3; Myeloid diff 2: inactive; SENP1 inh: -3; DSG3 Ab inh: 116; HNF4A DNA FP: -1; Myeloid diff: active; GFP autofluor: 1

Results for CCOc1ccc(CCNS(=O)(=O)c2c(C)nc3sccn3c2=O)cc1OCC ?
Exocytosis inh: -3; Cardio protect: 2; Myeloid diff 2: inactive; SENP1 inh: -1; HNF4A DNA FP: 2

What do the screens show for `Cc1ccc(OCCNC(=O)c2cc(C(=O)NCCOc3ccc(C)cc3)cc([N+](=O)[O-])c2)cc1`?
Exocytosis inh: -6; Cardio protect: -7; Myeloid diff 2: inactive; SENP1 inh: 0; DSG3 Ab inh: 93; HNF4A DNA FP: 0

What do the screens show for `CC(=O)C1=C(C)NC2=C(C(=O)c3ccccc32)C1c1ccccc1` (centres undefined)?
Exocytosis inh: 0; Cardio protect: 27; Myeloid diff 2: inactive; SENP1 inh: 5; DSG3 Ab inh: 108; HNF4A DNA FP: 0

Results for Nc1ccc2c(C(F)(F)F)cc(C(F)(F)F)nc2n1 ?
Exocytosis inh: -3; Cardio protect: 1; Myeloid diff 2: inactive; SENP1 inh: -11; DSG3 Ab inh: 102; HNF4A DNA FP: -6

How did COc1ccc(N2C(c3ccsc3)=Cc3cc4c(cc3C2c2c[nH]c3ccccc23)OCO4)cc1 (centres undefined) do in these assays?
Exocytosis inh: -3; Myeloid diff 2: active; SENP1 inh: 11; HNF4A DNA FP: 0; Myeloid diff: inactive; GFP autofluor: 2

What do the screens show for `N#Cc1nc(-c2cccc(Cl)c2)oc1N1CCC(C(N)=O)CC1`?
Exocytosis inh: -2; Cardio protect: -5; Myeloid diff 2: inactive; SENP1 inh: -2; DSG3 Ab inh: 104; HNF4A DNA FP: -5

Results for O=C(c1cn(-c2ccccc2)nc1-c1cccnc1)N1CCN(S(=O)(=O)c2cccc(F)c2)CC1 ?
Exocytosis inh: -2; Cardio protect: 1; Myeloid diff 2: inactive; SENP1 inh: -2; DSG3 Ab inh: 95; HNF4A DNA FP: 3

What do the screens show for `CCCCn1c(N2CCCC2)nc2c1c(=O)[nH]c(=O)n2C`?
Exocytosis inh: 2; Cardio protect: 9; Myeloid diff 2: inactive; SENP1 inh: 1; DSG3 Ab inh: 104; HNF4A DNA FP: 1

How did CC1(C)NC(=O)N(CCCCOc2ccc(Cl)cc2)C1=O do in these assays?
Exocytosis inh: 0; Cardio protect: 2; Myeloid diff 2: inactive; SENP1 inh: -4; DSG3 Ab inh: 105; HNF4A DNA FP: -2; Myeloid diff: inactive; GFP autofluor: 0

How did O=C1/C(=C\c2ccco2)CCC/C1=C\c1ccco1 do in these assays?
Exocytosis inh: -1; Cardio protect: -6; Myeloid diff 2: active; SENP1 inh: -26; DSG3 Ab inh: 151; HNF4A DNA FP: 62; Myeloid diff: inactive; GFP autofluor: 37*

What do the screens show for `CCC(/C=C1\Oc2ccc(OC)cc2N1C)=C\c1sc2ccccc2[n+]1CCCS(=O)(=O)[O-]`?
Exocytosis inh: -7; Cardio protect: -4; Myeloid diff 2: inactive; SENP1 inh: -11; DSG3 Ab inh: 123; HNF4A DNA FP: 170; Myeloid diff: inactive; GFP autofluor: 85*

What do the screens show for `CCOC(=O)/C=C/[C@H]1CCc2cccc(C)c2O1`?
Exocytosis inh: 0; Cardio protect: -7; Myeloid diff 2: inactive; SENP1 inh: 0; DSG3 Ab inh: 98; HNF4A DNA FP: 4

How did O=C(CCNC(=O)c1ccc([N+](=O)[O-])cc1)Nc1ccccc1N1CCCC1 do in these assays?
Exocytosis inh: 1; Cardio protect: 2; Myeloid diff 2: inactive; SENP1 inh: -2; DSG3 Ab inh: 114; HNF4A DNA FP: -1

Results for COCCCN1C(=O)C(CC(=O)NC2CCCCC2)CC(C(=O)N(C)C)=C1C (centres undefined) ?
Exocytosis inh: -2; Cardio protect: 3; Myeloid diff 2: inactive; SENP1 inh: 3; DSG3 Ab inh: 107; HNF4A DNA FP: 0

How did CCCCn1c(N)c(N(CC(C)C)C(=O)c2cc(-c3ccncc3)nc3ccccc23)c(=O)[nH]c1=O do in these assays?
Exocytosis inh: -6; Cardio protect: 4; Myeloid diff 2: active; SENP1 inh: -14; DSG3 Ab inh: 107; HNF4A DNA FP: 11; Myeloid diff: inactive; GFP autofluor: 3

Results for Cn1c(=O)c2c(nc(NCc3ccco3)n2C/C=C/c2ccccc2)n(C)c1=O ?
Exocytosis inh: 29; Cardio protect: -29; Myeloid diff 2: inactive; SENP1 inh: -1; DSG3 Ab inh: 102; HNF4A DNA FP: -1; Myeloid diff: inactive; GFP autofluor: 0

Results for O=C(O)[C@@H]1Cc2ccccc2N1 ?
Exocytosis inh: 6; Cardio protect: -8; Myeloid diff 2: active; SENP1 inh: -32; HNF4A DNA FP: 8; Myeloid diff: inactive; GFP autofluor: 5.4*

Results for COc1c(C(=O)Nc2ccc(Br)cn2)ccc2ccccc12 ?
Exocytosis inh: -8; Cardio protect: -11; Myeloid diff 2: inactive; SENP1 inh: 1; DSG3 Ab inh: 96; HNF4A DNA FP: -4

Screening results (PubChem)
